# Screens: PubChem, several laboratories
# Most compounds without a hit are left out; they make up all but 3% or so of the library.
# MC4R antagonist = human MC4R antagonism in cAMP assay. AID 540295. inhibition, % at 6.5 µM. MC4R-expressing cells, MTII-stimulated cAMP, LANCE TR-FRET. 360,000 compounds, 0.48% hits;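 active = inhibition above its plate's cutoff, the mean of tested wells on that plate plus 3 SD, cut at about 29% in these data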;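 also: 0% = Melanotan II alone and 100% = Melanotan II plus saturating MCL0020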
#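 System: U2OS cells stably expressing human melanocortin 4 receptor (MC4R). Reagent: Melanotan II challenge after compound preincubation. Doses: 6.5 µM. Times: 30-min compound, 1-h challenge, 1-h detection, room temperature. Measured by: TR-FRET with Eu-cAMP and labeled anti-cAMP, 671 nm. Replicates: singlicate.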
# Beta2AR agonist = activates human beta-2 adrenergic receptor causing internalization. P07550. Am2.2-beta2AR cells, FAP receptor internalization, flow cytometry. response, % (test concentration not listed). 340,000 compounds, 0.43% hits. AID 504454;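 active = response above a set limit, near 3 SD of response in nonfluorescent compounds, cut at about 42% in these data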
# Target sequence (P07550 whole entry, looked up): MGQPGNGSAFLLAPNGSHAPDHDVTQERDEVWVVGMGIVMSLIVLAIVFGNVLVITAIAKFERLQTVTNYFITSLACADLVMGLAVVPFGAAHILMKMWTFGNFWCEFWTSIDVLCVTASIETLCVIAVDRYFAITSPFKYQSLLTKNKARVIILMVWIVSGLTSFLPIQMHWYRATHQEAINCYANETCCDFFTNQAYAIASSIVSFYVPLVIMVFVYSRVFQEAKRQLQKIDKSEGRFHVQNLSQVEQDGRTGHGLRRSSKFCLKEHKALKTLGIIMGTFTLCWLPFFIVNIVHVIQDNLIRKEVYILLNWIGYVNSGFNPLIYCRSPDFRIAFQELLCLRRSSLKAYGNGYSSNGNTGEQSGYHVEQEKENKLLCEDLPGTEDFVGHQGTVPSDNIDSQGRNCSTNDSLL
# ABHD5-PLIN5 inh = blocks binding of human ABHD5 to perilipin-5; Q00G26+Q8WTS1; Split G. princeps luciferase complementation, luminescence, 4 h; inhibition, % at 4 µM; 360,000 compounds, 0.78% hits;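 active = inhibition above the mean inhibition across every tested compound plus 3 SD, cut at about 22% in these data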;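 also: 0% = DMSO only wells and the 100% control is not disclosed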
# PfGluPho inh = PfG6PD (Plasmodium falciparum) enzyme inhibition; PfGluPho enzyme, NADPH resazurin-diaphorase fluorescence; inhibition, % at 20 µM; 350,000 compounds, 0.78% hits; AID 504690;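 active = inhibition reaching at least a set limit at 20 µM in the primary screen, cut at about 59% in these data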;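 also: 0% = DMSO wells with substrate and 100% = DMSO wells lacking glucose-6-phosphate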
# MC4R barr agon = activates human MC4R beta-arrestin recruitment. 360,000 compounds, 0.98% hits. activation, % at 8.9 µM. P32245. U2OS MC4R beta-arrestin complementation, luminescence; percent of melanotan II response, DMSO zero. AID 540308;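 active = activation above a per-plate cutoff, the mean activation of sample wells on that plate plus 3 SD, cut at about 8% in these data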
# ABHD5 PLIN5 conf = ABHD5-PLIN5 interaction inhibition, confirmed. biochemical ABHD5-PLIN5 interaction, luminescence. shares compounds with ABHD5-PLIN5 inh. AID 651612. inhibition, % at 4 µM. 2,200 compounds, 67% hits; in the data active = inhibition above about 23%;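 also: 0% = DMSO vehicle wells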
# HNF4 split-luc = counter-screen for ABHD5-PLIN5 inhibitors: HNF4 split-luciferase | HNF4 dimerization, luminescence, biochemical | inhibition, % at 4 µM | 2,200 compounds, 77% hits | shares compounds with ABHD5-PLIN5 inh;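 active = mean inhibition across replicate wells exceeding the computed hit threshold, cut at about 13% in these data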;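 also: light from luciferase halves that rejoin when HNF4 fusion proteins dimerize; 0% = DMSO only wells and the 100% control is not given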
# Starred values were filed as active, the others as inactive; / = no result shown.
SMILES,MC4R antagonist,Beta2AR agonist,ABHD5-PLIN5 inh,PfGluPho inh,MC4R barr agon,ABHD5 PLIN5 conf,HNF4 split-luc
O=C(C=Cc1ccccc1)c1cccs1,1,0,59*,15,-1,71*,64*
O=S(=O)(NCC1CCC(NS(=O)(=O)c2c(F)cccc2F)CC1)c1ccc2c(c1)OCCO2 (configuration not stated),2,-14,5,-4,3,/,/
CCc1ccc(C(=O)c2ccccc2C(=O)O)s1,8,-12,-4,9,-1,/,/
c1ccc(Nc2nnc(-c3cccnc3)s2)cc1,12,-3,-5,9,-1,/,/
O=C(CN(C(=O)CCC(=O)Nc1ccccn1)c1ccc(F)cc1)NCc1ccc(F)cc1,26,-2,0,-9,1,/,/
O=C(/C=C/c1ccccc1)c1ccc(NC2=NCCCS2)cc1,-8,-2,62*,9,-4,72*,62*
COc1cc(CC(=O)OCn2nnc3ccccc3c2=O)cc(OC)c1OC,14,0,-1,-6,-1,/,/
CCn1c(=O)c(CCC(=O)NCC2CCCO2)c(C)c2c(C)nn(-c3ccccc3)c21 (configuration not stated),9,10,-6,-12,0,/,/
O=C1/C(=C/c2ccccc2[N+](=O)[O-])COc2ccccc21,7,8,58*,-7,-4,79*,76*
COc1ccccc1N(C)S(=O)(=O)c1ccc(C)c(C(=O)NC(C)c2ccccn2)c1 (configuration not stated),6,0,-12,6,2,/,/
O=c1[nH]cnc2c1N=C(c1cccc([N+](=O)[O-])c1)CC(c1ccccc1)N2 (configuration not stated),-11,-3,45*,3,1,10,26*
O=C(NCc1ccccc1)C(c1ccncc1)n1c(=O)c(-c2ccco2)nc2ccccc21 (configuration not stated),/,/,36*,/,/,31*,14*
O=C(C[C@H]1C[C@H](C(=O)N2CCOCC2)[C@@]2(CCC3CCCC3)c3[nH]c4cc(-c5ccco5)ccc4c3CCN2C1=O)NCCc1ccccn1,6,8,23*,33,-1,11,17*
Clc1ccc(N=NN2CCOCC2)cc1,-9,-2,2,-3,2,/,/
COc1cccc(C(=O)Nc2ccc(C(=O)c3ccncc3)cc2)c1,-7,-1,3,47,-1,/,/
C#CCN(C[C@@H]1[C@@H](OC(=O)NCc2ccco2)[C@@H](OC(=O)NCc2ccco2)Cn2c(=O)ccc(=O)n21)S(=O)(=O)c1ccc(C)cc1,25,/,27*,3,-3,41*,26*
O=C(c1cccnc1)N1CCN(Cc2cccc(Br)c2)CC1,-5,14,24*,-11,2,1,8
O=C(c1ccc(F)cc1)C(CN1CCOCC1)c1ccccc1 (configuration not stated),19,12,38*,-1,-1,29*,99*
C=C1C(=O)[C@]23C[C@H]1CCC2[C@]1(C)CCC[C@@](C)(C(=O)O)C1C[C@@H]3O (some centres not stated),/,/,51*,/,/,46*,102*
O=C(O)c1cccc(S(=O)(=O)Nc2ccc3oc(=O)sc3c2)c1,11,6,63*,24,-1,-40,42*
CCCn1nnc(NC(=O)c2ccc(Cl)cc2Cl)n1,-7,-5,-3,-1,-1,/,/
Cc1noc(C(=O)NCc2ccccc2)c1Cl,-4,3,9,-4,0,/,/
COc1ccc(C(C(=O)Nc2ccc3c(c2)OCCO3)n2c(=O)c(-c3ccco3)nc3ccccc32)cc1 (configuration not stated),/,/,78*,/,/,38*,2
O=C1CC(c2ccccc2)CC(=O)C1CS(=O)(=O)c1ccccc1 (configuration not stated),2,-6,34*,4,-2,48*,105*
COc1ccc(C(C(=O)Nc2ccc3c(c2)OCCO3)n2c(=O)c(-c3cc4ccccc4[nH]3)nc3ccccc32)cc1 (configuration not stated),/,/,18,/,/,/,/
Cc1cccc(NC(=O)c2nc[nH]c2C(=O)N[C@@H](Cc2ccccc2)C(=O)OCc2ccccc2)c1,9,17,-19,28,0,/,/
